Results from ChEMBL document CHEMBL4346731, “Novel meriolin derivatives as rapid apoptosis inducers” (Bioorg Med Chem, 2019).
The source made the active and inactive calls. No cut-off for these calls is given here.

Legend:
Ramos [1] = test: Antiproliferative activity against human Ramos cells assessed as reduction in cell viability after 24 hrs by resazurin dye-based spectrophotometric method; assay type: functional
Procedure, shortened: (§1)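 Cells (DSMZ stock) seeded at 0.5 x 10⁶ cells/mL and exposed to escalating compound concentrations (up to 30 μM) for 24 or 72 h; resazurin 40 μM added for the final 3 h. Resorufin fluorescence read at ex 535/em 590 nm. Viability normalized to 0.1% DMSO controls (100%). IC50 from nonlinear regression; mean of three independent experiments.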

Ramos [2] = test: Antiproliferative activity against human Ramos cells assessed as reduction in cell viability after 72 hrs by resazurin dye-based spectrophotometric method; assay type: functional; procedure, shortened: as §1
[3] = Antiproliferative activity against human Jurkat J16 cells assessed as reduction in cell viability after 24 hrs by resazurin dye-based spectrophotometric method; assay type: functional; procedure, shortened: as §1
[4] = Antiproliferative activity against human Jurkat J16 cells assessed as reduction in cell viability after 72 hrs by resazurin dye-based spectrophotometric method; assay type: functional; procedure, shortened: as §1
Ramos [5] = test: Induction of apoptosis in human Ramos cells assessed as caspase-3 activation at 0.3 uM using AcDEVD-AMC as substrate preincubated for up to 8 hrs followed by substrate addition and measured after 60 mins by spectrophotometric method; assay type: functional, cell-based
Procedure, shortened: (§2)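 Cells in 96-well plates treated for up to 8 h, alongside staurosporine 2.5 μM as positive control. Lysis in caspase buffer (20 mM HEPES, 84 mM KCl, 10 mM MgCl₂, 200 μM EDTA/EGTA, 0.5% NP-40, protease inhibitors), then reaction buffer with Ac-DEVD-AMC added. AMC fluorescence increase followed at 37 °C for at least 60 min.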

Ramos [6] = test: Induction of apoptosis in human Ramos cells assessed as caspase-3 activation at 1 uM using AcDEVD-AMC as substrate preincubated for up to 8 hrs followed by substrate addition and measured after 60 mins by spectrophotometric method; assay type: functional, cell-based; procedure, shortened: as §2
Homo sapiens [7] = organism: Homo sapiens; test: Induction of apoptosis in human Jurkat J16 cells assessed as caspase-3 activation at 0.3 uM using AcDEVD-AMC as substrate preincubated for up to 8 hrs followed by substrate addition and measured after 60 mins by spectrophotometric method; assay type: functional, cell-based; procedure, shortened: as §2
Homo sapiens [8] = organism: Homo sapiens; test: Induction of apoptosis in human Jurkat J16 cells assessed as caspase-3 activation at 1 uM using AcDEVD-AMC as substrate preincubated for up to 8 hrs followed by substrate addition and measured after 60 mins by spectrophotometric method; assay type: functional, cell-based; procedure, shortened: as §2
Ramos [9] = test: Induction of apoptosis in human Ramos cells assessed as increase in cleaved PARP1 protein expression at 1 uM after 2 to 8 hrs by immunoblotting analysis; assay type: functional, cell-based
Procedure, shortened: (§3)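 Ramos cells exposed to compound for 2-8 h at concentrations chosen from the cytotoxicity data, with or without the pan-caspase inhibitor Q-VD-OPh (10 μM). Cells were harvested, lysed and immunoblotted with mouse anti-PARP1, using GAPDH as loading control. Detection used IRDye800/680 secondary antibodies on an infrared imager.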

Ramos [10] = test: Induction of apoptosis in human Ramos cells assessed as increase in cleaved PARP1 protein expression at 1 uM after 2 to 8 hrs in presence of caspace-inhibitor Q-VD-Oph by immunoblotting analysis; assay type: functional, cell-based; procedure, shortened: as §3
Ramos [11] = test: Induction of apoptosis in human Ramos cells assessed as caspase-3 activation at 10 uM using AcDEVD-AMC as substrate preincubated for up to 8 hrs followed by substrate addition and measured after 60 mins by spectrophotometric method; assay type: functional, cell-based; procedure, shortened: as §2
Ramos [12] = test: Induction of apoptosis in human Ramos cells assessed as caspase-3 activation at 3 uM using AcDEVD-AMC as substrate preincubated for up to 8 hrs followed by substrate addition and measured after 60 mins by spectrophotometric method; assay type: functional, cell-based; procedure, shortened: as §2
Homo sapiens [13] = organism: Homo sapiens; test: Induction of apoptosis in human Jurkat J16 cells assessed as caspase-3 activation at 3 uM using AcDEVD-AMC as substrate preincubated for up to 8 hrs followed by substrate addition and measured after 60 mins by spectrophotometric method; assay type: functional, cell-based; procedure, shortened: as §2
Homo sapiens [14] = organism: Homo sapiens; test: Induction of apoptosis in human Jurkat J16 cells assessed as caspase-3 activation at 10 uM using AcDEVD-AMC as substrate preincubated for up to 8 hrs followed by substrate addition and measured after 60 mins by spectrophotometric method; assay type: functional, cell-based; procedure, shortened: as §2
Ramos [15] = test: Induction of apoptosis in human Ramos cells assessed as increase in cleaved PARP1 protein expression at 10 uM after 2 to 8 hrs by immunoblotting analysis; assay type: functional, cell-based; procedure, shortened: as §3
Ramos [16] = test: Induction of apoptosis in human Ramos cells assessed as increase in cleaved PARP1 protein expression at 10 uM after 2 to 8 hrs in presence of caspace-inhibitor Q-VD-Oph by immunoblotting analysis; assay type: functional, cell-based; procedure, shortened: as §3
[17] = target: Sphingosine kinase 1 (Homo sapiens) (UniProt Q9NYA1); test: Inhibition of SK1 (unknown origin) at 10 uM using sphingosine as substrate preincubated for 15 mins followed by substrate addition and measured after 30 mins by fluorescence based assay relative to control
Chain of Sphingosine kinase 1 (Homo sapiens) (Q9NYA1 whole entry): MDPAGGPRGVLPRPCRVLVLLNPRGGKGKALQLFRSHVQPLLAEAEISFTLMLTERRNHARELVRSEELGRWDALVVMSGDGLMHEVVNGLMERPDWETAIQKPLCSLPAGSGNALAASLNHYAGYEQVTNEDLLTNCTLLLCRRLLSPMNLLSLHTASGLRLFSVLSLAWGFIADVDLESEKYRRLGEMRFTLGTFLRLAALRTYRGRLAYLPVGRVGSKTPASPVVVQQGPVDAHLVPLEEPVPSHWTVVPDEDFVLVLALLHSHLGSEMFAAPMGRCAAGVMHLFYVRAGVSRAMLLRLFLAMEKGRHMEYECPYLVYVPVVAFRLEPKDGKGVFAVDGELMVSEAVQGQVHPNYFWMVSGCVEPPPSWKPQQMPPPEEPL
Procedure, shortened: (§4)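 Compound at 10 µM preincubated 15 min with SK1 (0.5 U/mL final) or SK2 (0.1 U/mL final). Sphingosine 5 µM plus ATP added; reaction 30 min (SK1) or 60 min (SK2) at room temperature. Buffer: 50 mM HEPES pH 7.5, 4 mM MgCl₂, 100 µM orthovanadate, 1 mM DTT, 0.01% Brij 35, 2 mM EGTA. Fluorescent detection reagent added for 60 min in the dark. Inhibition = 100 minus blank-corrected relative fluorescence. Triplicates, two independent experiments; mean ± SEM.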

[18] = target: T1, Sphingosine kinase 2 (Homo sapiens) (UniProt Q9NRA0); test: Inhibition of SK2 (unknown origin) at 10 using sphingosine as substrate preincubated for 15 mins followed by substrate addition and measured after 60 mins by fluorescence based assay relative to control; procedure, shortened: as §4
T1 sequence (whole entry): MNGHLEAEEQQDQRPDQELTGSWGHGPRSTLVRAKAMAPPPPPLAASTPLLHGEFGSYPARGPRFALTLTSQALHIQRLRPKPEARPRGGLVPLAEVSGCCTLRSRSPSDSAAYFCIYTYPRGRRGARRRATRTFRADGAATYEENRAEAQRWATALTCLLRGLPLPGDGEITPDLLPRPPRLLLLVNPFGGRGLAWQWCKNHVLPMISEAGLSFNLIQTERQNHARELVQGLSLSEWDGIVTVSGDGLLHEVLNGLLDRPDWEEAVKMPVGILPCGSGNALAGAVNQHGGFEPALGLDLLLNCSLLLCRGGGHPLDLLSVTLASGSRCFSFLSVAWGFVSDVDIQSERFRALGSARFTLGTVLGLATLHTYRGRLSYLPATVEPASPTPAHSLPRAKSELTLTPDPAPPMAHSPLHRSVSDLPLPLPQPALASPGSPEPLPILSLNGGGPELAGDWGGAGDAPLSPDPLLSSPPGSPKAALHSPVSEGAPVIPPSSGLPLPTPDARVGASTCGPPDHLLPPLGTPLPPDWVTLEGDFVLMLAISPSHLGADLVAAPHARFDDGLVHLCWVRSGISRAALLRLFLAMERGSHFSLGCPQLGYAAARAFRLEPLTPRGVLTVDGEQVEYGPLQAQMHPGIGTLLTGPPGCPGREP

Ramos [19] = test: Induction of apoptosis in human Ramos cells assessed as increase in cleaved PARP1 protein expression at 0.1 uM after 2 to 8 hrs by immunoblotting analysis; assay type: functional, cell-based; procedure, shortened: as §3
Ramos [20] = test: Induction of apoptosis in human Ramos cells assessed as caspase-3 activation at 0.1 uM using AcDEVD-AMC as substrate preincubated for up to 8 hrs followed by substrate addition and measured after 60 mins by spectrophotometric method; assay type: functional, cell-based; procedure, shortened: as §2
Homo sapiens [21] = organism: Homo sapiens; test: Induction of apoptosis in human Jurkat J16 cells assessed as caspase-3 activation at 0.1 uM using AcDEVD-AMC as substrate preincubated for up to 8 hrs followed by substrate addition and measured after 60 mins by spectrophotometric method; assay type: functional, cell-based; procedure, shortened: as §2
Ramos [22] = test: Induction of apoptosis in human Ramos cells assessed as increase in cleaved PARP1 protein expression at 0.1 uM after 2 to 8 hrs in presence of caspace-inhibitor Q-VD-Oph by immunoblotting analysis; assay type: functional, cell-based; procedure, shortened: as §3
Ramos [23] = test: Induction of apoptosis in human Ramos cells assessed as caspase-3 activation at 2.5 uM using AcDEVD-AMC as substrate preincubated for up to 8 hrs followed by substrate addition and measured after 60 mins by spectrophotometric method; assay type: functional, cell-based
Procedure, shortened: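 Ramos cells (DSMZ) plated in 96-well plates and treated for up to 8 h. Cells were then lysed in caspase buffer (20 mM HEPES, 84 mM KCl, 10 mM MgCl2, 200 µM EDTA/EGTA, 0.5% NP-40, protease inhibitors). Reaction buffer with Ac-DEVD-AMC was added, and AMC fluorescence increase was read at 37 °C for at least 60 min. Positive control: staurosporine 2.5 µM.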

Row | IC50 (Ramos [1]) | IC50 (Ramos [2]) | inhibition [17] | inhibition [18] | SMILES | IC50 [3] | IC50 [4] | Activity (Ramos [5]) | Activity (Ramos [6]) | Activity (Homo sapiens [7]) | Activity (Homo sapiens [8]) | Activity (Ramos [9]) | Activity (Ramos [10]) | Activity (Ramos [12]) | Activity (Homo sapiens [13]) | further results
1 | 370 nM | 240 nM |  |  | Nc1cc(-c2c[nH]c3ncccc23)nc(N)n1 | 430 nM | 210 nM | Active | Active | Active | Active | Active | inactive |  |  | 
2 | 6040 nM | 3900 nM |  |  | COc1cc(-c2c[nH]c3ncccc23)nc(N)n1 | 5560 nM | 3080 nM |  |  |  |  |  |  | Active | Active | Activity (Ramos [11]): Active; Activity (Homo sapiens [14]): Active; Activity (Ramos [15]): Active; Activity (Ramos [16]): inactive
3 | 4800 nM | 3730 nM | 10% | 72% | Nc1nccc(-c2c[nH]c3ncccc23)n1 [MERIOLIN 1] | 4530 nM | 2740 nM |  |  |  |  |  |  | Active | Active | Activity (Ramos [11]): Active; Activity (Homo sapiens [14]): Active; Activity (Ramos [15]): Active; Activity (Ramos [16]): inactive
4 | 300 nM | 180 nM |  |  | c1ccc(CNc2ccc(-c3c[nH]c4ncccc34)cn2)cc1 | 240 nM | 110 nM | Active | Active | Active | Active | Active | inactive |  |  | 
5 | 110 nM | 70 nM | 18% | 87% | Nc1cc(-c2c[nH]c3ncccc23)cc(N)n1 | 110 nM | 60 nM | Active |  | Active |  |  |  |  |  | Activity (Ramos [19]): Active; Activity (Ramos [20]): Active; Activity (Homo sapiens [21]): Active; Activity (Ramos [22]): inactive
6 |  |  |  |  | CN[C@@H]1C[C@H]2O[C@@](C)([C@@H]1OC)n1c3ccccc3c3c4c(c5c6ccccc6n2c5c31)C(=O)NC4 |  |  |  |  |  |  |  |  |  |  | Activity (Ramos [23]): Active
7 | 970 nM | 600 nM | 10% | 39% | Nc1cc(-c2c[nH]c3ncccc23)ccn1 | 870 nM | 480 nM |  | Active |  | Active | Active | inactive | Active | Active | 
